High-throughput results (PubChem)
A1 apoptosis 2: blocks A1, raising caspase activity | MEF A1-2A-BIM cells, caspase-Glo luminescence, 3 h; percent of clofoctol response, DMSO zero | 24,000 tested, under 10 active | caspase activation, % (concentration not given with the values); in the data active = caspase activation above about 5.9%
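System: mouse embryonic fibroblasts co-expressing A1 and BIM (A1-2A-BIM), primed for A1 dependence; amount: 2500 cells/well; doses: 50 nL pinned compound; schedule: cells settled overnight, compound exposure 3 h at 37 °C, 5% CO2; detection: Caspase-Glo 3/7 luminescence, 1 h at room temperature; read-out: Caspase-3/7 activation, seen as rise in luminescence signal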
T cruzi intra: blocks T. cruzi growth inside host cells. AID 651903. 22,000 tested, 4.9% active. intracellular Trypanosoma cruzi in host cells, plate reader. activity score (inhibition), % at 5.01 µM; in the data active = activity score above about 55%;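 note: parasites and compound incubated about four days before reading; 0% = median of neutral control wells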
INS-1E rescue: rescue of cytokine-induced death in INS-1E beta cells. INS-1E cytokine-induced death, ATP luminescence, 48 h; normalised: neutral wells 0, positive control 100. protection from cytokine-induced ATP loss, % at 10 µM. AID 488910. 20,000 tested, 0.1% active;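 active = mean replicate protection from cytokine-induced ATP loss at least 50% and at least 75% of replicates each reaching 50%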
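Test system: INS-1E rat cells | Quantity: 8000 cells per well | Medium: Phenol-red-free RPMI with 5% fetal bovine serum | Reagent: Cytokine cocktail of IFN-γ, TNF-α and IL-1β | Doses: One compound concentration, pin transfer | Timing: 48 h co-treatment, 10 min post-lysis read | Technique: Luminescent ATP assay (CellTiter-Glo)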
Numbers without * were called inactive; ? = inconclusive; · = not tested or not shown. Shown is part of a subset that was picked to be rich in hits.

SMILES	A1 apoptosis 2	T cruzi intra	INS-1E rescue
COc1ccc(CN(C)C[C@@H]2Oc3c(NC(=O)c4ccncc4)cccc3C(=O)N([C@H](C)CO)C[C@H]2C)cc1	1	76*	4
C[C@H](CO)N1C[C@H](C)[C@H](CN(C)Cc2ccc(-c3ccccc3)cc2)Oc2ccc(NC(=O)C3CCCCC3)cc2CC1=O	·	67*	-41
C[C@@H]1CN([C@H](C)CO)C(=O)c2cccc(NC(=O)C3CCCCC3)c2O[C@H]1CN(C)Cc1ccc(C(F)(F)F)cc1	·	78*	-54
O=C(N/N=C/c1ccccc1Cl)c1ccccn1	-10	-12	-2
C[C@H]1CN([C@@H](C)CO)C(=O)Cc2cc(NC(=O)Nc3ccc(C(F)(F)F)cc3)ccc2O[C@H]1CN(C)Cc1ccc2c(c1)OCO2	·	60*	-24
C[C@H]1CN([C@@H](C)CO)C(=O)c2cc(NC(=O)Nc3cccc4ccccc34)ccc2O[C@@H]1CN(C)Cc1ccc(Oc2ccccc2)cc1	0	81*	-26
C[C@@H]1CN([C@H](C)CO)C(=O)c2cccc(NC(=O)Nc3ccc(C(F)(F)F)cc3)c2O[C@@H]1CN(C)Cc1ccc2c(c1)OCO2	1	?	-27
C[C@H]1CN([C@@H](C)CO)C(=O)Cc2cc(NC(=O)Nc3cccc4ccccc34)ccc2O[C@H]1CN(C)Cc1ccc(Cl)c(Cl)c1	·	35	-11
COc1ccc(S(=O)(=O)N(C)C[C@H]2Oc3ccc(NS(=O)(=O)c4ccc(F)cc4)cc3CC(=O)N([C@@H](C)CO)C[C@H]2C)cc1	0	14	1
C[C@@H]1CN([C@H](C)CO)C(=O)c2cccc(NC(=O)C3CCCCC3)c2O[C@@H]1CN(C)Cc1ccc(Oc2ccccc2)cc1	-1	27	-34
O=C(NO)c1ccc(C(=O)N/N=C/c2ccc(-c3ccccc3)cc2)cc1	-7	-4	-18
C[C@H](CO)N1C[C@H](C)[C@@H](CN(C)C(=O)Nc2ccc(C(F)(F)F)cc2)Oc2ccc(NC(=O)Nc3ccc4c(c3)OCO4)cc2CC1=O	1	·	·
O=C(N/N=C/c1ccncc1Br)c1ccccc1O	-11	1	-37
O=C(N/N=C/c1ccccc1OCCO)c1ccccn1	0	-21	-2
COc1ccc(NC(=O)Nc2cccc3c2O[C@@H](CN(C)Cc2ccc(Oc4ccccc4)cc2)[C@@H](C)CN([C@H](C)CO)C3=O)cc1	-2	63*	-48
C[C@H]1CN([C@@H](C)CO)C(=O)Cc2cc(NC(=O)Nc3ccccc3)ccc2O[C@H]1CN(C)Cc1ccc(-c2ccccc2)cc1	0	-18	8
C[C@@H]1CN([C@H](C)CO)C(=O)c2cc(NC(=O)Cc3cn(C)c4ccccc34)ccc2O[C@@H]1CN(C)Cc1ccccc1	·	17	3
C[C@H]1CN([C@@H](C)CO)C(=O)c2cccc(NC(=O)C3CC3)c2O[C@@H]1CN(C)Cc1ccc(Oc2ccccc2)cc1	·	68*	-27
CC1=C(C/C=N/NC(=O)CCCCCCC(=O)Nc2ccccc2O)C(C)(C)CCC1	·	7	8
Cc1ccc(S(=O)(=O)N(C)C[C@@H]2Oc3ccc(NC(=O)Nc4ccc(C(F)(F)F)cc4)cc3CC(=O)N([C@@H](C)CO)C[C@H]2C)cc1	-1	·	·
C[C@@H]1CN([C@@H](C)CO)C(=O)c2cccc(NC(=O)C3CCCCC3)c2O[C@H]1CN(C)Cc1ccc(C(F)(F)F)cc1	-1	75*	-27
O=C(CCCCCC(=O)N/N=C/c1ccc(Br)cc1)NO	0	·	·
C[C@H](CO)N1C[C@H](C)[C@@H](CN(C)Cc2ccc(C(F)(F)F)cc2)Oc2ccc(NC(=O)Nc3ccccc3)cc2CC1=O	2	·	·
CN(C)CCCOc1ccc(/C=N/NC(=O)c2ccccc2O)cc1	-2	26	-3
COc1ccc(NC(=O)Nc2cccc3c2O[C@@H](CN(C)Cc2ccc(C(=O)Nc4ccccc4N)cc2)[C@H](C)CN([C@H](C)CO)C3=O)cc1	·	67*	0
O=C1O[C@H](c2ccccc2)[C@H](c2ccccc2)N2[C@H]1[C@@H](C(=O)NC[C@H](O)c1ccccc1)[C@]1(C(=O)Nc3ccccc31)[C@H]2c1ccc(OCCO)cc1	0	·	·
